According to ChEMBL document CHEMBL1132487, “Structure-activity studies of cerulenin analogues as protein palmitoylation inhibitors” (J Med Chem, 1999):

Columns and labels:
T-24 = assay: Inhibition of human T24 cell proliferation; assay type: functional, cell-based
Method in brief: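 T24 human bladder carcinoma cells (H-[Val12]-ras overexpressing) in RPMI-1640 with 10% FBS, seeded at 10% confluency, allowed 24 h attachment, then exposed to varying concentrations up to 50 μg/mL for 72 h. Surviving cells measured by sulforhodamine B staining (MTS also used). IC50 vs untreated controls, mean ± SEM of at least three experiments.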

Homo sapiens [1] = species on record: Homo sapiens; assay: Inhibition of p21 palmitoylation at a concentration of 10(ug/ml); assay type: functional
Method in brief: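 T24 cells seeded at ~25% confluency and attached overnight, treated 4 h with compound at 10 μg/mL, then labelled 2 h with [3H]palmitate (100–200 μCi/mL). Lysates in PBS-TDS, protein-normalized (100–300 μg), immunoprecipitated with Y13-259 anti-Ras antibody and Protein G agarose. Pellet radioactivity counted by scintillation. Percent inhibition vs untreated controls, one or two experiments.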

[2] = target: Fatty acid synthase (Homo sapiens) (UniProt P49327); assay: Inhibition of fatty acid synthase at a concentration of 150 (uM)
Sequence of Fatty acid synthase (Homo sapiens) (P49327 whole entry, looked up): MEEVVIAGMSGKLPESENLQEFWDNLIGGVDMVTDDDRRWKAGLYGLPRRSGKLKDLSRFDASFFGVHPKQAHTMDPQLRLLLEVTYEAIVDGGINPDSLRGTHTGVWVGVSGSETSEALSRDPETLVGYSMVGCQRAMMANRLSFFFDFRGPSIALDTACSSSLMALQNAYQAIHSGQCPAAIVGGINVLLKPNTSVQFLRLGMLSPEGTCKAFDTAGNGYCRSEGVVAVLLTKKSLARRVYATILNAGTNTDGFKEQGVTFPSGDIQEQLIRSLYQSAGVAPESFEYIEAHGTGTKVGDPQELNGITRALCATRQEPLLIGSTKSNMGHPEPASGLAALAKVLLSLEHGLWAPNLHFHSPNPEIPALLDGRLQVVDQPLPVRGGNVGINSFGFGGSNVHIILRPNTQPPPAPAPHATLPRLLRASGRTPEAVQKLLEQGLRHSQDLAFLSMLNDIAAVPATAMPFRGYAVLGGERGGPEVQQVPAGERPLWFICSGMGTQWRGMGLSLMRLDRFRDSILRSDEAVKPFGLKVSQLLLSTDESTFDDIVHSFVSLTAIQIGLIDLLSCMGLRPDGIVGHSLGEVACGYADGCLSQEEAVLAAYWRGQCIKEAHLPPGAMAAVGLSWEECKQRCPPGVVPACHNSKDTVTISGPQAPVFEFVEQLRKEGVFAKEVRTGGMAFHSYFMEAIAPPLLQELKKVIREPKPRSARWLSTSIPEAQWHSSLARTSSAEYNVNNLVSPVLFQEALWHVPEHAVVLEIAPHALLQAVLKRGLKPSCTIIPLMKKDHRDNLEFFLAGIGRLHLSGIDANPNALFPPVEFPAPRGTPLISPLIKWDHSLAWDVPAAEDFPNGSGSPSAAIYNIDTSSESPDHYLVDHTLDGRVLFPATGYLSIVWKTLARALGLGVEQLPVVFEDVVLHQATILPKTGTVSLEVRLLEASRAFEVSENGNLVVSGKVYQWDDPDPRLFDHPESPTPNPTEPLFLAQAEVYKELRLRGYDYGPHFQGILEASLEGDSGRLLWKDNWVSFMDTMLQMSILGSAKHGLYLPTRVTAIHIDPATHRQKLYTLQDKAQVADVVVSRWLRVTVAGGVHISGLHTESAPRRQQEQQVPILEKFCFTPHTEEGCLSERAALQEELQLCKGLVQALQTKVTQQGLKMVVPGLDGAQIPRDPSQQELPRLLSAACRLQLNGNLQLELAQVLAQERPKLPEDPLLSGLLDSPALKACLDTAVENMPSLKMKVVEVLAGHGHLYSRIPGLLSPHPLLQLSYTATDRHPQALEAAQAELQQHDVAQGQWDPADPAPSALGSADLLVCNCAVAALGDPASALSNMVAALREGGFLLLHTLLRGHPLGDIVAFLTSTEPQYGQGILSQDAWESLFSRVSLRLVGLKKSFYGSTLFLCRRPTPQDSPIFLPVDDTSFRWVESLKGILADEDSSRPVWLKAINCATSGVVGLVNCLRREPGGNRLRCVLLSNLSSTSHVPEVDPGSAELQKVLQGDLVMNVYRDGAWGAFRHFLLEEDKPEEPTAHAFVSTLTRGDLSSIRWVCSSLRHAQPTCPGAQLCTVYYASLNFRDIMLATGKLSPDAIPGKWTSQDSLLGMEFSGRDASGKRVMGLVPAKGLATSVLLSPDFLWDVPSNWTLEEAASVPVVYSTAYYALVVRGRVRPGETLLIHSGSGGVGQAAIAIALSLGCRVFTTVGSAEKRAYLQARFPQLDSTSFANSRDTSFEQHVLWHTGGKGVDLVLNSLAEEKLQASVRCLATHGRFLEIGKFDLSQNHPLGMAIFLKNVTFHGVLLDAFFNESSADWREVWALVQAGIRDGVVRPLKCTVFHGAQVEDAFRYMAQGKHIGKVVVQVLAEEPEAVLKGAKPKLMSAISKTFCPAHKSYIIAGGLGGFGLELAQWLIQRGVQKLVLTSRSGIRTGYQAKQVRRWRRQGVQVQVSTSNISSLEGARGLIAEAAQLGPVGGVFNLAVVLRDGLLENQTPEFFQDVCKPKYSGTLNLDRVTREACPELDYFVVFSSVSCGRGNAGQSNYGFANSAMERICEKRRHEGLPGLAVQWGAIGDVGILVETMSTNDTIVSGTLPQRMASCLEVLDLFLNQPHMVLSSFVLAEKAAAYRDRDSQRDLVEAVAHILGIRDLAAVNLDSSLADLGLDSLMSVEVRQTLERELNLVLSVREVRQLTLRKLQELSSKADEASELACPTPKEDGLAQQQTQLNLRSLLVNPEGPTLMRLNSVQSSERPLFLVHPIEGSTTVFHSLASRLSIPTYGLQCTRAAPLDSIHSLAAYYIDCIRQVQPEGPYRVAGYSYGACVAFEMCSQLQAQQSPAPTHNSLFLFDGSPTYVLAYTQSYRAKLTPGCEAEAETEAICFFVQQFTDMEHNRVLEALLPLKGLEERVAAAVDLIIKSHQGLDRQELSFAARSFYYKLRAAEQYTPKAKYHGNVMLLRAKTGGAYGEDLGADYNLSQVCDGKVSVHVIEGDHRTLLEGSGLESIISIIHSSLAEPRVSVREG
Method in brief: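 Fatty acid synthase partially purified from HL-60 human promyelocytic leukemia cells. Lysate incubated with compound (150 μM), then activity read as rate of NADPH oxidation in presence of acetyl-CoA and malonyl-CoA. Percent inhibition reported as mean ± SEM, at least two experiments.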

Homo sapiens [3] = species on record: Homo sapiens; assay: The compound was tested for the inhibition of p21 palmitoylation at a concentration of 5(ug/mL); assay type: functional
Method in brief: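 T24 human bladder carcinoma cells seeded at ~25% confluency in 60 mm dishes, attached overnight; treated 4 h with 5 μg/mL compound, then 2 h [³H]palmitate (100–200 μCi/mL). Lysed in PBS-TDS, protein-normalized (100–300 μg), immunoprecipitated with Y13-259 anti-Ras plus Protein G agarose, washed; pellet radioactivity counted. Percent inhibition of p21 palmitoylation vs untreated controls; six experiments, mean ± SEM.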

CCCCCCCCCCCCCC(O)[C@H]1O[C@H]1C(N)=O (some centres undefined)
IC50 (T-24): 110 µM | inhibition (Homo sapiens [1]): 34% | inhibition [2]: 3%

CCCCCCCCC(=O)[C@H]1O[C@H]1C(=O)N(C)C
IC50 (T-24): 140 µM | inhibition (Homo sapiens [1]): 0% | inhibition [2]: 1%

CCCCCCCCCC(=O)[C@H]1O[C@H]1C(N)=O
IC50 (T-24): 7 µM | inhibition (Homo sapiens [1]): 63% | inhibition [2]: 92%

CCCCCCCCCCCCCCCC(=O)[C@H]1O[C@H]1C(N)=O
IC50 (T-24): 12 µM | inhibition (Homo sapiens [1]): 67% | inhibition [2]: 2%

CCCCCCCCCCCCCCCC(O)[C@H]1O[C@H]1C(N)=O (some centres undefined)
IC50 (T-24): 190 µM | inhibition (Homo sapiens [1]): 40% | inhibition [2]: 10%

CCCCCCCCCC(=O)[C@H]1O[C@H]1C(=O)N(C)C
IC50 (T-24): 77 µM | inhibition (Homo sapiens [1]): 17% | inhibition [2]: 2%

CCCCCCCCCCCCCC1OC(=O)[C@@H]2O[C@H]12 (some centres undefined)
IC50 (T-24): > 180 µM | inhibition (Homo sapiens [1]): 2% | inhibition [2]: 0%

CCCCCCCCCCCCCCCC1OC(=O)[C@@H]2O[C@H]12 (some centres undefined)
IC50 (T-24): 140 µM | inhibition (Homo sapiens [1]): 35% | inhibition [2]: 0%

CCCCCCCCC(=O)[C@H]1O[C@H]1C(N)=O
IC50 (T-24): 27 µM | inhibition (Homo sapiens [1]): 42% | inhibition [2]: 74%

CCCCCCCCCCCC(O)[C@H]1O[C@H]1C(N)=O (some centres undefined)
IC50 (T-24): 130 µM | inhibition (Homo sapiens [1]): 29% | inhibition [2]: 6%

CCCCCCCCCCCCCC(=O)[C@H]1O[C@H]1C(N)=O
IC50 (T-24): 13 µM | inhibition (Homo sapiens [1]): 47% | inhibition [2]: 0%

CCCCCCCCCCCCCCCC(=O)[C@H]1O[C@H]1C(=O)N(C)C
IC50 (T-24): 40 µM | inhibition (Homo sapiens [1]): 31% | inhibition [2]: 0%

CCCCCCCCC(O)[C@H]1O[C@H]1C(=O)N(C)C (some centres undefined)
IC50 (T-24): > 190 µM | inhibition (Homo sapiens [1]): 9% | inhibition [2]: 0%

CCCCCCCCCCCC1OC(=O)[C@@H]2O[C@H]12 (some centres undefined)
IC50 (T-24): > 200 µM | inhibition (Homo sapiens [1]): 19% | inhibition [2]: 4%

CCCCCCCCCCCCCCCCCC1OC(=O)[C@@H]2O[C@H]12 (some centres undefined)
IC50 (T-24): > 150 µM | inhibition (Homo sapiens [1]): 45% | inhibition [2]: 5%

CCCCCCCCCC(O)[C@H]1O[C@H]1C(=O)N(C)C (some centres undefined)
IC50 (T-24): 220 µM | inhibition (Homo sapiens [1]): 0% | inhibition [2]: 0%

C/C=C/C/C=C/CCC(=O)[C@H]1O[C@H]1C(N)=O [CERULENIN]
IC50 (T-24): 17 µM | inhibition [2]: 96% | inhibition (Homo sapiens [3]): 48%

CN(C)C(=O)[C@H]1O[C@H]1C(=O)c1ccccc1
IC50 (T-24): 29 µM | inhibition (Homo sapiens [1]): 59% | inhibition [2]: 3%

CCCCCCCCC(O)[C@H]1O[C@H]1C(N)=O (some centres undefined)
IC50 (T-24): > 220 µM | inhibition (Homo sapiens [1]): 16% | inhibition [2]: 4%

CCCCCCCCCCCC(=O)[C@H]1O[C@H]1C(N)=O
IC50 (T-24): 20 µM | inhibition (Homo sapiens [1]): 40% | inhibition [2]: 44%

CCCCCCCCCCCC(=O)[C@H]1O[C@H]1C(=O)N(C)C
IC50 (T-24): 49 µM | inhibition (Homo sapiens [1]): 10% | inhibition [2]: 5%

CCCCCCCCCCCCCC(=O)[C@H]1O[C@H]1C(=O)N(C)C
IC50 (T-24): 40 µM | inhibition (Homo sapiens [1]): 0% | inhibition [2]: 2%

CCCCCCCCC1OC(=O)[C@@H]2O[C@H]12 (some centres undefined)
IC50 (T-24): > 240 µM | inhibition (Homo sapiens [1]): 32% | inhibition [2]: 75%

CCCCCCCCCCCCCCCC(O)[C@H]1O[C@H]1C(=O)N(C)C (some centres undefined)
IC50 (T-24): 62 µM | inhibition (Homo sapiens [1]): 0% | inhibition [2]: 0%

CCCCCCCCCCCCCCCCCC(=O)[C@H]1O[C@H]1C(N)=O
IC50 (T-24): 17 µM | inhibition (Homo sapiens [1]): 28% | inhibition [2]: 0%

NC(=O)[C@H]1O[C@H]1C(=O)c1ccccc1
IC50 (T-24): 15 µM | inhibition (Homo sapiens [1]): 22% | inhibition [2]: 85%

CCCCCCCCCCCCCCCCCC(O)[C@H]1O[C@H]1C(N)=O (some centres undefined)
IC50 (T-24): > 140 µM | inhibition (Homo sapiens [1]): 3% | inhibition [2]: 0%

CCCCCCCCCCCCCCCCCC(=O)[C@H]1O[C@H]1C(=O)N(C)C
IC50 (T-24): 34 µM | inhibition (Homo sapiens [1]): 21% | inhibition [2]: 0%

CCCCCCCCCC1OC(=O)[C@@H]2O[C@H]12 (some centres undefined)
IC50 (T-24): > 220 µM | inhibition (Homo sapiens [1]): 33% | inhibition [2]: 40%

CCCCCCCCCCCC(O)[C@H]1O[C@H]1C(=O)N(C)C (some centres undefined)
IC50 (T-24): 95 µM | inhibition (Homo sapiens [1]): 0% | inhibition [2]: 9%

CCCCCCCCCCCCCCCCCC(O)[C@H]1O[C@H]1C(=O)N(C)C (some centres undefined)
IC50 (T-24): 52 µM | inhibition (Homo sapiens [1]): 0% | inhibition [2]: 3%

CCCCCCCCCCCCCC(O)[C@H]1O[C@H]1C(=O)N(C)C (some centres undefined)
IC50 (T-24): 69 µM | inhibition (Homo sapiens [1]): 16% | inhibition [2]: 5%

CCCCCCCCCC(O)[C@H]1O[C@H]1C(N)=O (some centres undefined)
IC50 (T-24): > 200 µM | inhibition (Homo sapiens [1]): 27% | inhibition [2]: 5%
